Source: ChEMBL document CHEMBL3739301, “Design, synthesis and biological evaluation of tricyclic diterpene derivatives as novel neuroprotective agents against ischemic brain injury” (Eur J Med Chem, 2015)
The source made the active and inactive calls. No cut-off for these calls is given here.

tested on: not listed separately; assay: Neuroprotective activity against glutamate-induced neuronal cell death in Sprague-Dawley rat CGN cells assessed as cell viability at 10 uM preincubated for 24 hrs followed by glutamate challenge measured after 24 hrs by MTT assay (reference value: 40.4%); format: functional; settings: read-out: Activity

| Compound | viability at 10 µM |
| --- | --- |
| COC(=O)c1cc2c(cc1OC)[C@@]1(C)CC[C@H](O)C(C)(C)[C@@H]1CC2 | 72.4% |
| COc1cc2c(cc1C(C)=O)CC[C@H]1C(C)(C)[C@@H](OC(=O)C(F)(F)F)CC[C@]21C | 81% |
| COc1cc2c(cc1C(=O)O)CC[C@H]1C(C)(C)[C@@H](O)CC[C@]21C | 54% |
| COc1cc2c(cc1C(C)=O)CC[C@H]1C(C)(C)[C@@H](OC(C)=O)CC[C@]21C | 80.4% |
| COc1cc2c(cc1C(=O)N1CCCCC1)CC[C@H]1C(C)(C)[C@@H](O)CC[C@]21C | 79.1% |
| COc1cc2c(cc1C(=O)C(C)C)CC[C@H]1C(C)(C)[C@@H](O)CC[C@]21C | 38.8% |
| COc1cc2c(cc1C(C)=O)CC[C@H]1C(C)(C)[C@@H](O)CC[C@]21C | 85.2% |
| CNC(=O)c1cc2c(cc1OC)[C@@]1(C)CC[C@H](O)C(C)(C)[C@@H]1CC2 | 77.3% |
| CCCCCCCC(=O)c1cc2c(cc1OC)[C@@]1(C)CC[C@H](O)C(C)(C)[C@@H]1CC2 | 40.5% |
| COc1cc2c(cc1C(C)=O)CC[C@H]1C(C)(C)C(=O)CC[C@]21C | 69.7% |
| COCCC(=O)c1cc2c(cc1OC)[C@@]1(C)CC[C@H](O)C(C)(C)[C@@H]1CC2 | 71.5% |

tested on: not listed separately; assay: Neuroprotective activity against oxygen-glucose deprivation-induced neuronal cell death in Sprague-Dawley rat CGN cells assessed as cell viability at 10 uM preincubated for 24 hrs followed by induction of oxygen-glucose deprivation measured after 24 hrs by MTT assay (reference value: 48.7%); format: functional; settings: read-out: Activity

| Compound | viability at 10 µM |
| --- | --- |
| COC(=O)c1cc2c(cc1OC)[C@@]1(C)CC[C@H](O)C(C)(C)[C@@H]1CC2 | 68.4% |
| COc1cc2c(cc1C(C)=O)CC[C@H]1C(C)(C)[C@@H](OC(=O)C(F)(F)F)CC[C@]21C | 60.5% |
| COc1cc2c(cc1C(C)=O)CC[C@H]1C(C)(C)[C@@H](OC(C)=O)CC[C@]21C | 60% |
| COc1cc2c(cc1C(C)=O)CC[C@H]1C(C)(C)[C@@H](O)CC[C@]21C | 74.5% |

tested on: not listed separately; assay: Neuroprotective activity against glutamate-induced neuronal cell death in Sprague-Dawley rat CGN cells at 10 uM preincubated for 24 hrs followed by glutamate challenge measured after 24 hrs relative to control; format: functional; settings: not given

| Compound | Activity |
| --- | --- |
| COC(=O)c1cc2c(cc1OC)[C@@]1(C)CC[C@H](O)C(C)(C)[C@@H]1CC2 | 53.7% |
| COc1cc2c(cc1C(C)=O)CC[C@H]1C(C)(C)[C@@H](OC(=O)C(F)(F)F)CC[C@]21C | 68.1% |
| COc1cc2c(cc1C(=O)O)CC[C@H]1C(C)(C)[C@@H](O)CC[C@]21C | 22.8% |
| COc1cc2c(cc1C(C)=O)CC[C@H]1C(C)(C)[C@@H](OC(C)=O)CC[C@]21C | 67.1% |
| COc1cc2c(cc1C(=O)N1CCCCC1)CC[C@H]1C(C)(C)[C@@H](O)CC[C@]21C | 64.9% |
| COc1cc2c(cc1C(C)=O)CC[C@H]1C(C)(C)[C@@H](O)CC[C@]21C | 75.2% |
| CNC(=O)c1cc2c(cc1OC)[C@@]1(C)CC[C@H](O)C(C)(C)[C@@H]1CC2 | 61.9% |
| COc1cc2c(cc1C(C)=O)CC[C@H]1C(C)(C)C(=O)CC[C@]21C | 49.2% |
| COCCC(=O)c1cc2c(cc1OC)[C@@]1(C)CC[C@H](O)C(C)(C)[C@@H]1CC2 | 52.2% |

tested on: neuronal; assay: Neuroprotective activity against glutamate-induced neuronal cell death in Sprague-Dawley rat CGN cells assessed as increase in cell viability preincubated for 24 hrs followed by glutamate challenge measured after 24 hrs by MTT assay; format: functional, cell-based; settings: not given

| Compound | Activity |
| --- | --- |
| COC(=O)c1cc2c(cc1OC)[C@@]1(C)CC[C@H](O)C(C)(C)[C@@H]1CC2 | Dose-dependent effect |
| COc1cc2c(cc1C(C)=O)CC[C@H]1C(C)(C)[C@@H](OC(=O)C(F)(F)F)CC[C@]21C | Dose-dependent effect |
| COc1cc2c(cc1C(C)=O)CC[C@H]1C(C)(C)[C@@H](OC(C)=O)CC[C@]21C | Dose-dependent effect |
| COc1cc2c(cc1C(C)=O)CC[C@H]1C(C)(C)[C@@H](O)CC[C@]21C | Dose-dependent effect |

tested on: not listed separately; assay: Neuroprotective activity against oxygen-glucose deprivation-induced neuronal cell death in Sprague-Dawley rat CGN cells assessed as cell viability at 1 uM preincubated for 24 hrs followed by induction of oxygen-glucose deprivation measured after 24 hrs by MTT assay (reference value: 48.7%); format: functional; settings: read-out: Activity

| Compound | viability at 1 µM |
| --- | --- |
| COC(=O)c1cc2c(cc1OC)[C@@]1(C)CC[C@H](O)C(C)(C)[C@@H]1CC2 | 43.9% |
| COc1cc2c(cc1C(C)=O)CC[C@H]1C(C)(C)[C@@H](OC(=O)C(F)(F)F)CC[C@]21C | 48.2% |
| COc1cc2c(cc1C(C)=O)CC[C@H]1C(C)(C)[C@@H](OC(C)=O)CC[C@]21C | 50% |
| COc1cc2c(cc1C(C)=O)CC[C@H]1C(C)(C)[C@@H](O)CC[C@]21C | 51.1% |

tested on: not listed separately; assay: Neuroprotective activity against oxygen-glucose deprivation-induced neuronal cell death in Sprague-Dawley rat CGN cells at 10 uM preincubated for 24 hrs followed by induction of oxygen-glucose deprivation measured after 24 hrs relative to control; format: functional; settings: not given

| Compound | Activity |
| --- | --- |
| COC(=O)c1cc2c(cc1OC)[C@@]1(C)CC[C@H](O)C(C)(C)[C@@H]1CC2 | 38.4% |
| COc1cc2c(cc1C(C)=O)CC[C@H]1C(C)(C)[C@@H](OC(=O)C(F)(F)F)CC[C@]21C | 23% |
| COc1cc2c(cc1C(C)=O)CC[C@H]1C(C)(C)[C@@H](OC(C)=O)CC[C@]21C | 22% |
| COc1cc2c(cc1C(C)=O)CC[C@H]1C(C)(C)[C@@H](O)CC[C@]21C | 50.3% |

tested on: not listed separately; assay: Neuroprotective activity against nutrient deprivation-induced neuronal cell death in Sprague-Dawley rat CGN cells at 10 uM preincubated for 24 hrs followed by induction of nutrient deprivation measured after 24 hrs relative to control; format: functional; settings: not given
Summary of the method: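 Primary rat cerebellar granule neurons (8-day-old Sprague-Dawley pups, DIV 6-8) pretreated 24 h with compound (0.1% DMSO final), then deprived of B27 serum substitute for 24 h. MTT viability (0.5 mg/ml, 4 h) read at 570 nm against control = 100%; neuroprotection percentage derived from the basal deprived value; mean ± SD, n = 3.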

| Compound | Activity |
| --- | --- |
| COC(=O)c1cc2c(cc1OC)[C@@]1(C)CC[C@H](O)C(C)(C)[C@@H]1CC2 | 13.6% |
| COc1cc2c(cc1C(C)=O)CC[C@H]1C(C)(C)[C@@H](OC(=O)C(F)(F)F)CC[C@]21C | 5% |
| COc1cc2c(cc1C(C)=O)CC[C@H]1C(C)(C)[C@@H](OC(C)=O)CC[C@]21C | 6% |
| COc1cc2c(cc1C(C)=O)CC[C@H]1C(C)(C)[C@@H](O)CC[C@]21C | 19.5% |

tested on: not listed separately; assay: Neuroprotective activity in Sprague-Dawley rat CGN cells assessed as upregulation of HO-1 expression after 24 hrs by Western blot analysis; format: functional, cell-based; settings: not given
Summary of the method: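 Primary granule neurons treated with a concentration series for 24 h, lysed in RIPA buffer, protein by BCA. Separated on 15% SDS-PAGE, transferred to PVDF, blocked in 5% BSA. Primary antibody overnight at 4 °C, secondary 30 min at room temperature; chemiluminescent detection. HO-1 quantified by densitometry normalized to β-actin. n = 3, mean ± SD.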

| Compound | Activity |
| --- | --- |
| COc1cc2c(cc1C(C)=O)CC[C@H]1C(C)(C)[C@@H](O)CC[C@]21C | Dose-dependent effect |

tested on: neuronal; assay: Neuroprotective activity against glutamate-induced neuronal cell death in Sprague-Dawley rat CGN cells assessed as increase in SOD level at 10 uM preincubated for 24 hrs followed by glutamate challenge measured after 24 hrs; format: functional, cell-based; settings: not given

| Compound | Activity |
| --- | --- |
| COc1cc2c(cc1C(C)=O)CC[C@H]1C(C)(C)[C@@H](O)CC[C@]21C | Active |

tested on: neuronal; assay: Neuroprotective activity against glutamate-induced neuronal cell death in Sprague-Dawley rat CGN cells assessed as increase in GSH level at 10 uM preincubated for 24 hrs followed by glutamate challenge measured after 24 hrs; format: functional, cell-based; settings: not given
Summary of the method: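 Granule neurons pretreated 24 h with […] compound, then […] for 24 h. Lysed in buffer containing protease inhibitor cocktail; protein determined by BCA. SOD activity and GSH level measured with commercial kits. n = 3, mean ± SD.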

| Compound | Activity |
| --- | --- |
| COc1cc2c(cc1C(C)=O)CC[C@H]1C(C)(C)[C@@H](O)CC[C@]21C | Active |

tested on: not listed separately; assay: Permeability of the compound at 25 ug/ml after 18 hrs by PAMPA assay; format: ADME; settings: read-out: permeability

| Compound | Papp at 18 h, 25 ug/ml |
| --- | --- |
| COc1cc2c(cc1C(C)=O)CC[C@H]1C(C)(C)[C@@H](OC(=O)C(F)(F)F)CC[C@]21C | 7.31 ×10⁻⁶ cm/s |

tested on: not listed separately; assay: Cytotoxicity against Sprague-Dawley rat CGN cells at <10 uM after 72 hrs by MTT assay; format: cell-based; settings: not given
Summary of the method: (§1)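 Primary cerebellar granule neurons from 8-day SD rat pups; cytosine arabinoside […] added at 24 h, used at DIV 6–8. Cells exposed to a concentration series for 72 h, 0.1% DMSO final. Viability by MTT (0.5 mg/ml, 4 h, 37 °C); formazan dissolved in DMSO, OD 570 nm. n = 3, mean ± SD.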

| Compound | Activity |
| --- | --- |
| COC(=O)c1cc2c(cc1OC)[C@@]1(C)CC[C@H](O)C(C)(C)[C@@H]1CC2 | Non-toxic |
| COc1cc2c(cc1C(C)=O)CC[C@H]1C(C)(C)[C@@H](OC(=O)C(F)(F)F)CC[C@]21C | Non-toxic |
| COc1cc2c(cc1C(C)=O)CC[C@H]1C(C)(C)[C@@H](OC(C)=O)CC[C@]21C | Non-toxic |
| COc1cc2c(cc1C(C)=O)CC[C@H]1C(C)(C)[C@@H](O)CC[C@]21C | Non-toxic |

tested on: not listed separately; assay: Cytotoxicity against Sprague-Dawley rat CGN cells at 50 to 100 uM after 72 hrs by MTT assay; format: cell-based; settings: not given; summary of the method: as §1

| Compound | Activity |
| --- | --- |
| COc1cc2c(cc1C(C)=O)CC[C@H]1C(C)(C)[C@@H](OC(C)=O)CC[C@]21C | Toxic |
| COc1cc2c(cc1C(C)=O)CC[C@H]1C(C)(C)[C@@H](O)CC[C@]21C | Toxic |
